Assays:
MH60 [1] = assay: Growth inhibition of IL-6-independent mouse MH60 cells after 72 hrs by MTT assay; assay type: functional, cell-based; conditions: MH60, 72 h
Procedure, shortened: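 Mouse B-cell/myeloma hybridoma MH-60 subline adapted to grow without IL-6 (rhIL-6 withdrawn gradually), kept in RPMI 1640 + 10% FCS with no rhIL-6. 0.5 × 10^4 cells/well pre-incubated 24 h at 37 °C, 5% CO2, then exposed 72 h to graded compound concentrations. MTT read-out; mean with standard errors of 3–4 experiments.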

MH60 [2] = assay: Growth inhibition of IL6-dependent mouse MH60 cells after 72 hrs by MTT assay in presence of human recombinant IL6; assay type: functional, cell-based; conditions: MH60, 72 h
Procedure, shortened: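 IL-6-dependent MH-60 mouse B-cell/myeloma hybridoma kept in RPMI 1640 + 10% FCS containing 0.5 ng/mL recombinant human IL-6. 0.5 × 10^4 cells/well in rhIL-6 medium pre-incubated 24 h at 37 °C, 5% CO2, then treated 72 h with graded compound concentrations. Growth by MTT; mean with standard errors of 3–4 experiments.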

Row | Compound | IC50 (MH60 [1]) [µM] | IC50 (MH60 [2]) [µM]
1 | C[C@]12CCC(=O)C[C@H]1CC[C@@H]1[C@@H]2CC[C@]2(C)[C@@H]([C@]34C=CC(=O)O[C@H]3O4)C[C@H]3O[C@]132 | 8.3 | 4.3
2 | C[C@]12CCC(=O)C[C@H]1CC[C@@H]1[C@@H]2CC[C@]2(C)[C@@H]([C@@]34C=CC(=O)O[C@@H]3O4)C[C@H]3O[C@]132 | 4.3 | 1.3
3 | C[C@]12CC[C@H](OC=O)C[C@H]1CC[C@@H]1[C@@H]2CC[C@]2(C)[C@@H]([C@]34C=CC(=O)O[C@H]3O4)C[C@H]3O[C@]132 | > 58.4 | 8.9
4 | C[C@]12CC[C@H](O)C[C@H]1CC[C@@H]1[C@@H]2CC[C@]2(C)[C@@H](c3ccc(=O)oc3)CC[C@]12O [BUFALIN] | > 64.8 | 31.9
5 | C[C@]12CC[C@H](O)C[C@H]1CC[C@@H]1[C@@H]2CC[C@]2(C)[C@@H]([C@]34C=CC(=O)O[C@H]3O4)C[C@H]3O[C@]132 | > 62.5 | 24.8
6 | C[C@]12CC[C@H](OC=O)C[C@H]1CC[C@@H]1[C@@H]2CC[C@]2(C)[C@@H](c3ccc(=O)oc3)C[C@H]3O[C@]132 | > 60.7 | > 60.7
7 | CCCC(=O)O[C@H]1CC[C@@]2(C)[C@H](CC[C@@H]3[C@@H]2CC[C@]2(C)[C@@H]([C@]45C=CC(=O)O[C@H]4O5)C[C@H]4O[C@]342)C1 | > 54.8 | 9.4
8 | CC(=O)O[C@H]1[C@H]2O[C@]23[C@@H]2CC[C@@H]4C[C@@H](O)CC[C@]4(C)[C@H]2CC[C@]3(C)[C@H]1c1ccc(=O)oc1 [CINOBUFAGIN] | > 56.3 | > 56.3
9 | C[C@]12CC[C@H](O)C[C@H]1CC[C@@H]1[C@@H]2CC[C@]2(C)[C@@H]([C@@]34C=CC(=O)O[C@@H]3O4)C[C@H]3O[C@]132 | 45 | 18.3
10 | CC(C)(C)C(=O)O[C@H]1CC[C@@]2(C)[C@H](CC[C@@H]3[C@@H]2CC[C@]2(C)[C@@H]([C@@]45C=CC(=O)O[C@@H]4O5)C[C@H]4O[C@]342)C1 | 34 | 18.1
11 | C[C@]12CC[C@H](OC=O)C[C@H]1CC[C@@H]1[C@@H]2CC[C@]2(C)[C@@H]([C@@]34C=CC(=O)O[C@@H]3O4)C[C@H]3O[C@]132 | 12.9 | 5.6
12 | CCCCC(=O)O[C@H]1CC[C@@]2(C)[C@H](CC[C@@H]3[C@@H]2CC[C@]2(C)[C@@H]([C@@]45C=CC(=O)O[C@@H]4O5)C[C@H]4O[C@]342)C1 | 19.1 | 6.4
13 | CC(=O)O[C@@H]1[C@H]2O[C@]23[C@@H]2CC[C@@H]4C[C@@H](O)CC[C@]4(C)[C@H]2CC[C@]3(C)[C@H]1[C@@]12C=CC(=O)O[C@@H]1O2 | > 54.2 | > 54.2
14 | C[C@]12CC[C@H](O)C[C@H]1CC[C@@H]1[C@@H]2CC[C@]2(C)[C@@H]([C@@]34C=CC(=O)O[C@@H]3O4)CC[C@]12O | > 62.2 | > 62.2
15 | CCCCC(=O)O[C@H]1CC[C@@]2(C)[C@H](CC[C@@H]3[C@@H]2CC[C@]2(C)[C@@H]([C@]45C=CC(=O)O[C@H]4O5)C[C@H]4O[C@]342)C1 | > 53.2 | 11.6
16 | CC(=O)O[C@H]1C[C@]2(O)[C@@H]3CC[C@@H]4C[C@@H](O)CC[C@]4(C)[C@H]3CC[C@]2(C)[C@H]1c1ccc(=O)oc1 [BUFOTALIN] | > 56.2 | > 56.2
17 | C[C@]12CC[C@H](O)C[C@H]1CC[C@@H]1[C@@H]2CC[C@]2(C)[C@@H]([C@]34C=CC(=O)O[C@H]3O4)CC[C@]12O | > 62.2 | > 62.2
18 | C[C@]12CCC(=O)C[C@H]1CC[C@@H]1[C@@H]2CC[C@]2(C)[C@@H](c3ccc(=O)oc3)C[C@H]3O[C@]132 | 8.4 | 2.4
19 | CC(=O)O[C@@H]1[C@H]2O[C@]23[C@@H]2CC[C@@H]4C[C@@H](O)CC[C@]4(C)[C@H]2CC[C@]3(C)[C@H]1[C@]12C=CC(=O)O[C@H]1O2 | > 54.2 | > 54.2
20 | C[C@]12CC[C@H](O)C[C@H]1CC[C@@H]1[C@@H]2CC[C@]2(C)[C@@H](c3ccc(=O)oc3)C[C@H]3O[C@]132 [BUFOGENIN] | > 65.1 | 22.9
21 | CC(=O)O[C@H]1CC[C@@]2(C)[C@H](CC[C@@H]3[C@@H]2CC[C@]2(C)[C@@H]([C@]45C=CC(=O)O[C@H]4O5)C[C@H]4O[C@]342)C1 | > 56.6 | 5.3
22 | CC(C)(C)C(=O)O[C@H]1CC[C@@]2(C)[C@H](CC[C@@H]3[C@@H]2CC[C@]2(C)[C@@H]([C@]45C=CC(=O)O[C@H]4O5)C[C@H]4O[C@]342)C1 | > 53.2 | 6.8
23 | CCCC(=O)O[C@H]1CC[C@@]2(C)[C@H](CC[C@@H]3[C@@H]2CC[C@]2(C)[C@@H]([C@@]45C=CC(=O)O[C@@H]4O5)C[C@H]4O[C@]342)C1 | 17.5 | 2
24 | CC(=O)O[C@H]1CC[C@@]2(C)[C@H](CC[C@@H]3[C@@H]2CC[C@]2(C)[C@@H]([C@@]45C=CC(=O)O[C@@H]4O5)C[C@H]4O[C@]342)C1 | 21.9 | 14.3
25 | CC(=O)O[C@H]1CC[C@@]2(C)[C@H](CC[C@@H]3[C@@H]2CC[C@]2(C)[C@@H](c4ccc(=O)oc4)C[C@H]4O[C@]342)C1 | > 58.7 | > 58.7

Source: ChEMBL document CHEMBL1148977, “Inhibitory effects of bufadienolides on interleukin-6 in MH-60 cells” (J Nat Prod, 2004)
